Laboratory results as given in ChEMBL document CHEMBL5360630, “Macrocyclic Peptidomimetic Plasmepsin X Inhibitors with Potent In Vitro and In Vivo Antimalarial Activity” (J Med Chem, 2023).
Activity calls are given as the source filed them. The calls are words filed in the database; no cut-off is given here.

How the values were obtained:
[1] = Toxicity in NMRI mouse assessed as drug tolerance at 50 mg/kg, po measured upto 24 hrs by UP-LCMS analysis; assay type: organism-based; settings: in vivo
Procedure, shortened: (§1)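 Female NMRI mice (10–12 weeks, 29–32 g), acclimatized 1 week, given a single peroral bolus of 50 mg/kg (10 mL/kg). Toxicity signs scored on a 0–6 scale at 0–2, 5, 10, 15, 30, 60, 120, 240 min and 24 h after dosing.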

[2] = Toxicity in NMRI mouse assessed as adverse effect at 50 mg/kg, po measured upto 24 hrs by UP-LCMS analysis; assay type: organism-based; settings: in vivo; procedure, shortened: as §1
[3] = test system: Plasmodium falciparum; assay: Antiplasmodial activity against Plasmodium falciparum infected in PfalcHy mouse assessed as reduction in blood parasitemia level administered orally; assay type: functional, organism-based; settings: dose 40.0 mg/kg, route po
Procedure, shortened: (§2)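 Female NSG mice (22–28 g) engrafted with human erythrocytes by daily i.p./i.v. injection; once >40% circulating human RBCs, infected i.v. with P. falciparum Pf3D7 0087/N9. Oral gavage (10 mL/kg) from ~1.3% parasitemia (Day 1); 40 mg/kg QD, BID or TID for 4 days. Parasitemia in tail blood by flow cytometry (TER-119-PE, SYTO-16) and Giemsa smears; stage distribution examined on day 3.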

[4] = test system: Plasmodium falciparum; assay: Antiplasmodial activity against Plasmodium falciparum infected in NSG mouse model assessed as accumulation of circulating mature schizonts at 40 mg/kg, po measured after 3 days by giemsa staining based flow cytometry analysis; assay type: functional, organism-based; settings: time 3.0 day; procedure, shortened: as §2

CCCN1CCCCCc2cccc(c2)C[C@@H]([C@H](O)CNC(C)(C)c2cccc(OC)c2)NC(=O)c2cccc(c2)C1=O
Activity [1]: Non-Toxic
Activity [2]: Non-Toxic
Activity [3]: Dose-Dependent Effect
Activity [4]: Active
